Active and inactive are the calls of the source. The calls are words filed in the database; no cut-off is given here.
Columns and labels:
[1] = Neuroprotective activity against oxygen-glucose deprivation-induced cell death in Sprague-Dawley rat primary neuronal cells assessed as cell viability at 250 uM treated at onset of recovery period and measured at 24 hrs of recovery by MTT assay relative to control; format: functional; details: Primary neuron, read-out: Activity
In short: (§1)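 Rat cortical neurons from E16–17 Sprague-Dawley embryos, used at 6–7 days in serum-free medium. OGD: glucose-free medium bubbled with 95% N2/5% CO2, <0.1% O2, 6.5% CO2, 37 °C, 4 h. Compound added at start of 24 h normoxic recovery. Viability by MTT (0.2 mg/mL, 1.5 h), lysis with HCl/SDS, read at 595/690 nm, relative to 100% control. Four to eight culture batches, each in quadruplicate.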

[2] = Neuroprotective activity against oxygen-glucose deprivation-induced cell death in Sprague-Dawley rat primary neuronal cells assessed as cell viability at 10 uM treated at onset of recovery period and measured at 24 hrs of recovery by MTT assay relative to control; format: functional; details: Primary neuron, read-out: Activity; in short: as §1
[3] = Neuroprotective activity against oxygen-glucose deprivation-induced cell death in Sprague-Dawley rat primary neuronal cells assessed as cell viability at 100 uM treated at onset of recovery period and measured at 24 hrs of recovery by MTT assay relative to control; format: functional; details: Primary neuron, read-out: Activity; in short: as §1
[4] = Antioxidant activity assessed as DPPH free radical scavenging activity at 0.1 mM measured after 20 to 60 mins; format: functional
In short: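 DPPH 0.1 mM in absolute ethanol with compound at 0.1 mM final (from DMSO). Absorbance at 517 nm recorded after 20 and 60 min at rt. NDGA as standard.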

[5] = Antioxidant activity assessed as hydroxyl radical scavenging activity at 0.1 mM measured after 30 mins; format: functional
In short: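 Hydroxyl radicals from Fe3+/ascorbic acid: EDTA 0.1 mM, Fe3+ 167 μM, DMSO 33 mM, compound 0.1 mM and ascorbic acid 10 mM in 50 mM phosphate buffer pH 7.4. Incubated 37 °C for 30 min, stopped with 17% w/v TCA. Read-out is inhibition of formaldehyde formation, given as % scavenging. Trolox as reference.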

[6] = Antioxidant activity assessed as inhibition of linoleic acid peroxidation activity at 10 uL; format: functional; design: scale not given: the % may be the effect or the level left
In short: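 AAPH-initiated peroxidation of sodium linoleate dispersion (16 mM, 10 μL) in 0.05 M phosphate buffer pH 7.4 at 37 °C under air. Initiator was 50 μL of 40 mM AAPH, with 10 μL compound added. Conjugated diene hydroperoxide followed at 234 nm. Trolox as reference.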

[7] = Antioxidant activity assessed as ABTS radical cation scavenging activity by measuring trolox equivalents at 10 uL after 1 min; format: functional
In short: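 ABTS radical cation made from 2 mM aqueous ABTS plus 0.17 mM potassium persulfate in 20 mM phosphate buffer pH 7.4, kept 12–16 h dark at rt. Diluted with ethanol to A734 0.70, then mixed with 10 μL compound from 10 mM stock. Absorbance read at rt 1 min after mixing. Trolox as standard.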

[8] = target: Lipoxygenase (Glycine max) (UniProt Q39829); assay: Inhibition of soybean lipoxygenase at 1 to 100 uM using sodium linoleate as substrate by UV-based analysis relative to control
In short: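 Soybean lipoxygenase (enzyme 1/9 ×10⁻⁴ w/v in saline) incubated at rt with 0.1 mM sodium linoleate and compound in DMSO, at several concentrations from 1 to 100 µM diluted from 10 mM stock. Conversion to 13-hydroperoxylinoleic acid recorded at 234 nm; IC50 derived. NDGA as reference inhibitor.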

[9] = Antiinflammatory activity assessed as NO release at 100 uM after 60 mins in presence of L-cysteine by Griess reagent-based relative to control; format: functional
In short: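 NO-release test: compound at 100 μM final (from DMSO) in 50 mM phosphate buffer pH 7.4 containing 1 mM L-cysteine, 60 min at 37 °C. Reaction mixture then treated with Griess reagent, left 10 min at rt, absorbance read at 540 nm. Sodium nitroprusside as standard. Mean of three to four determinations.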

[10] = Antioxidant activity assessed as superoxide anion scavenging activity at 0.1 mM pH 7.4 after 10 mins by NBT assay; format: functional
In short: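 Superoxide generated by xanthine/xanthine oxidase (0.07 U/mL) in 0.1 M phosphate buffer pH 7.4 containing NBT and compound at 0.1 mM final. After 10 min at rt, absorbance read at 560 nm. Caffeic acid as standard.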

[11] = test system: Rattus norvegicus; assay: Antiinflammatory activity in Fisher 344 rat model of carrageenan-induced edema assessed as inhibition of carrageenan-induced paw edema at 0.01 mmol/kg, ip dosed simultaneously with carrageenan injection relative to control; format: functional; details: Fisher 344, ip
In short: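 Fisher 344 rats (150–200 g), both sexes. Edema was induced by intradermal injection of 0.1 mL 2% carrageenan in water into the right hind paw. Compound was suspended in water with a few drops of Tween 80. Rats were euthanized 3.5 h later. The injected-minus-uninjected paw weight difference was compared with water or Tween-water controls as % inhibition. Mean of two experiments, n = 6 each.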

[12] = test system: Primary neuron; assay: Neuroprotective activity against oxygen-glucose deprivation-induced ischemia in Sprague-Dawley rat primary neuronal cells assessed as reduction in ROS generation at 10 to 250 uM measured after 2 hrs of recovery post OGD by fluorometric assay; format: functional, cell-based
In short: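 Primary rat cortical neurons exposed to 4 h OGD; compound added at onset of recovery together with a cell-permeable ROS probe. Fluorescence (ex 490/em 535 nm) read after 2 h recovery and expressed as % of control. Mean of four independent experiments.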

[13] = test system: Primary neuron; assay: Neuroprotective activity against oxygen-glucose deprivation-induced ischemia in Sprague-Dawley rat primary neuronal cells assessed as reduction in lipid peroxidation at 10 to 250 uM measured after 4 hrs of recovery post OGD by fluorometric assay; format: functional, cell-based
[14] = test system: Primary neuron; assay: Neuroprotective activity against oxygen-glucose deprivation-induced cell death in Sprague-Dawley rat primary neuronal cells assessed as increase in cell viability at 10 uM pretreated for 24 hrs followed by OGD challenge for 4 hrs and measured after 24 hrs of recovery period post OGD measured by MTT assay; format: functional, cell-based
In short: (§2)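 Rat cortical neuron cultures (E16–17 Sprague-Dawley, 6–7 days in vitro) treated with compound (1–250 µM range) 24 h before 4 h OGD at <0.1% O2, 37 °C. Cells then recovered 24 h under normoxia with glucose. Viability by MTT absorbance at 595/690 nm, relative to untreated control.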

[15] = Cytotoxicity in oxygen-glucose deprivation-induced Sprague-Dawley rat primary neuronal cells assessed as reduction in cell viability at 250 uM pretreated for 24 hrs followed by OGD challenge for 4 hrs and measured after 24 hrs of recovery period post OGD measured by MTT assay; format: cell-based; details: primary neuron; in short: as §2
[16] = test system: Mus musculus; assay: Neuroprotective activity in C57BL/6 mouse model of ischemia-induced cerebral ischemia model assessed reduction in neurodeficit score at 1.5 mg/kg, ip administered at onset of reperfusion period and measured at 5 days reperfusion post ischemia; format: functional, organism-based
[17] = test system: Mus musculus; assay: (§3) Neuroprotective activity in C57BL/6 mouse model of ischemia-induced cerebral ischemia model assessed reduction in neuronal cell death in hippocampal CA1 region at 1.5 mg/kg, ip administered at onset of reperfusion period and measured at 5 days reperfusion post ischemia by Fluoro-Jade-staining assay based relative to control; format: functional; design: scale not given: the % may be the effect or the level left
[18] = test system: Mus musculus; assay: as §3, with “cortical” for “hippocampal CA1”; format: functional; design: scale not given: the % may be the effect or the level left
[19] = test system: Mus musculus; assay: Neuroprotective activity in C57BL/6 mouse model of ischemia-induced cerebral ischemia model assessed as reduction in apoptosis in hippocampal CA1 region at 1.5 mg/kg, ip administered at onset of reperfusion period and measured at 5 days reperfusion post ischemia by TUNNEL assay relative to control; format: functional; design: scale not given: the % may be the effect or the level left
[20] = test system: Mus musculus; assay: Neuroprotective activity in C57BL/6 mouse model of ischemia-induced cerebral ischemia model assessed as reduction in apoptosis in cortical region at 1.5 mg/kg, ip administered at onset of reperfusion period and measured at 5 days reperfusion post ischemia by TUNNEL assay relative to control; format: functional; design: scale not given: the % may be the effect or the level left
[21] = test system: Mus musculus; assay: Neuroprotective activity in C57BL/6 mouse model of transient middle cerebral artery occlusion-induced ttransient focal cerebral ischemia assessed decrease in motor deficit at 1.5 to 2 mg/kg, ip measured after 48 hrs post dose by grip strength Test; format: functional, organism-based
In short: (§4)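 Male C57BL/6 mice (9–12 weeks) under isoflurane. Distal MCA compressed 60 min with a needle, occlusion confirmed by laser-Doppler; buprenorphine given sc. Compound given ip at reperfusion onset. Grip strength recorded at 24 and 48 h versus presurgery. Infarct area/volume measured at 48 h from TTC-stained 1 mm coronal sections. n = 8 per group.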

[22] = test system: Mus musculus; assay: Neuroprotective activity in C57BL/6 mouse model of transient middle cerebral artery occlusion-induced ttransient focal cerebral ischemia assessed decrease in motor deficit at 2 mg/kg, ip measured after 24 hrs post dose by grip strength Test; format: functional, organism-based; in short: as §4
[23] = test system: Mus musculus; assay: Neuroprotective activity in C57BL/6 mouse model of transient middle cerebral artery occlusion-induced ttransient focal cerebral ischemia assessed decrease in motor deficit by measuring improvement in grip strength at 1.5 to 2 mg/kg, ip measured after 48 hrs post dose by grip strength Test; format: functional; design: scale not given: the % may be the effect or the level left; in short: as §4
[24] = test system: Mus musculus; assay: Neuroprotective activity in C57BL/6 mouse model of transient middle cerebral artery occlusion-induced ttransient focal cerebral ischemia assessed decrease in size of ischemic lesion at 2 mg/kg, ip measured after 48 hrs post dose relative to control; format: functional; design: scale not given: the % may be the effect or the level left; in short: as §4

**Q.** Which viability at 250 µM [1] does the source give for `COc1ccc2nc(Cl)c(/C=[N+](\[O-])C(C)(C)C)cc2c1` here?
**A.** Its viability at 250 µM is 65.9%.

**Q.** And the viability at 10 µM [2]?
**A.** The viability at 10 µM was 52%.

**Q.** And the viability at 100 µM [3]?
**A.** Its viability at 100 µM is 77.1%.

**Q.** And the Activity [4]?
**A.** Its Activity is 4%.

**Q.** What about the Activity [5] of the same compound?
**A.** The Activity was 100%.

**Q.** And the Activity [6]?
**A.** Its Activity is 22%.

**Q.** And the Activity [7]?
**A.** The Activity was 7%.

**Q.** What about the inhibition [8] of the same compound?
**A.** The inhibition was 29%.

**Q.** What about the Activity [9] of the same compound?
**A.** The Activity was 3%.

**Q.** What about the Activity [10] of the same compound?
**A.** The Activity was 5%.

**Q.** What about the inhibition in vivo at 10 µmol/kg [11] of the same compound?
**A.** Its inhibition in vivo at 10 µmol/kg is 48.5%.

**Q.** And the Activity [12]?
**A.** The Activity was “Active”.

**Q.** What about the Activity [13] of the same compound?
**A.** Its Activity is “Active”.

**Q.** What about the Activity [14] of the same compound?
**A.** Its Activity is “Active”.

**Q.** And the Activity [15]?
**A.** Its Activity is “Toxic”.

**Q.** What about the Activity [16] of the same compound?
**A.** Its Activity is “Active”.

**Q.** What about the Activity [17] of the same compound?
**A.** Its Activity is 33%.

**Q.** And the Activity [18]?
**A.** Its Activity is 90%.

**Q.** And the Activity [19]?
**A.** Its Activity is 39%.

**Q.** And the Activity [20]?
**A.** The Activity was 84%.

**Q.** What about the Activity [21] of the same compound?
**A.** Its Activity is “Active”.

**Q.** And the Activity [22]?
**A.** The Activity was “Active”.

**Q.** And the Activity [23]?
**A.** Its Activity is 11.8%.

**Q.** And the Activity [24]?
**A.** The Activity was 44%.
